Data set [1] is described as follows: Toxicity in C57BL/6 mouse assessed as change in heart weight/body weight ratio at 50 to 200 mg/kg, ig administered for 4 weeks. The following applies: in vivo, po, 672 h, dose 50-200 mg/kg. The data set is classed as organism-based. The method in brief:
(§1)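 Male C57BL/6 mice (6 per group) given 50, 100 or 200 mg/kg intragastrically daily for 4 weeks. Saline-perfused hearts were weighed and examined for gross morphology, with representative hearts chosen by similar body weight. Heart weight was expressed relative to body weight and to tibia length.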

Data set [2] concerns HepG2. Description: Activation of AMPK in human HepG2 cells assessed as increase in ACC phosphorylation at 1 to 20 uM measured after 2 to 12 hrs by Western blotting analysis. The following applies: filed as activator, dose 1-20 µM, time 2-12 hrs. The data set is classed as cell-based. Put shortly:
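HepG2 and HuH-7 cells in medium with 10% FBS and penicillin/streptomycin at 37 °C, 5% CO₂. Treated with a range of concentrations for 2 h, or with 10 μM over a time course. Cells lysed in RIPA buffer with protease/phosphatase inhibitors; ~30 µg protein per lane blotted for p-AMPK, AMPK, p-ACC, ACC, with GAPDH or β-actin as loading control. Detected by ECL.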

The test system of data set [3] is C2C12. Description: Activation of AMPK in mouse C2C12 cells with SiRNA-induced LKB1 knock down assessed as increase in ACC phosphorylation. Type of data set: cell-based.
A short description of data set [4]: Toxicity in db/db mouse assessed as effect on body weight at 100 mg/kg, ig administered for 10 weeks. Type of data set: organism-based. The conditions noted are these: in vivo, po, 1680 h. Put shortly: (§2)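 db/db mice, 5 weeks old, grouped by matching baseline blood glucose and body weight. Dosed intragastrically once daily at 100 mg/kg in 0.5% methylcellulose; vehicle-treated db/db and db/m mice served as controls. Body weight and fasting blood glucose measured weekly. Serum ALT and AST measured after 10 weeks. Data given as mean ± SEM.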

The nature of data set [5]: Metabolic stability in human liver microsomes assessed as compound remaining preincubated for 5 mins followed by NADPH addition and measured up to 45 mins by LC/MS analysis. Type of data set: ADME, Microsome. The following applies: time 50 min, read-out: Stabilty. Put shortly: (§3)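 Compound was preincubated with mouse (ICR/CD-1) or human liver microsomes in potassium phosphate buffer at 37 °C for 5 min, then NADPH was added to start the reaction. Samples were quenched with acetonitrile containing tolbutamide internal standard at 0, 5, 15, 30 and 45 min. Parent compound measured by LC/MS; ketanserin served as control.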
For orientation: Microsomes from liver hold many membrane-bound enzymes, among them those of drug oxidation.

The test system of data set [6] is C2C12. The data set can be described thus: Activation of AMPK in mouse C2C12 cells with SiRNA-induced LKB1 knock down assessed as increase in AMPK phosphorylation. The data set is classed as cell-based.
Data set [7] is filed under the species Mus musculus. The data set can be described thus: Improvement in lipid homeostasis in db/db mouse assessed as effect on serum triglyceride level. Type of data set: functional, organism-based.
A short description of data set [8]: Toxicity in C57BL/6 mouse assessed as change in heart weight/tibia length ratio at 50 to 200 mg/kg, ig administered for 4 weeks. Type of data set: organism-based. The following applies: in vivo, po, 672 h, dose 50-200 mg/kg. Put shortly:
as §1

In data set [9] the test system is C2C12. The data set can be described thus: Cytotoxicity against mouse C2C12 cells assessed as reduction in cell viability at 5 to 20 uM incubated for 24 to 72 hrs by MTT assay. Type of data set: cell-based. The following applies: c2c12, 20 µM, dose lower 5 µM, time lower 24 hrs, dose upper 20 µM, time upper 72 hrs. The method in brief: (§4)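 MTT viability assay in C2C12, HepG2 and A549 cells. Exposure was 24 h or 72 h for C2C12 and 72 h for HepG2 and A549. Three replicates per group, compared with the 0 μM group by Student's t test.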
For orientation: Tetrazolium dyes change colour on reduction, which living cells bring about.

Data set [10] can be described thus: Toxicity in db/db mouse assessed as effect on serum ALT level at 100 mg/kg, ig administered for 10 weeks. The data set is classed as organism-based. The conditions noted are these: in vivo, po, 1680 h. The method in brief:
as §2

The nature of data set [11]: Inhibition of mitochondrial complex 1 in human HepG2 cells assessed as increase in ADP/ATP ratio at 10 uM. The data set is classed as cell-based. The following applies: hepg2, 10 µM. The method in brief:
(§5)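 HepG2 cells treated with 10 μM or 0.5 μM compound, or DMSO. Cellular ADP:ATP and AMP:ATP ratios were measured. Three replicates, given as mean ± SD and compared by Student's t test.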

Data set [12] can be described thus: Inhibition of mitochondrial complex 1 in human HepG2 cells assessed as increase in AMP/ATP ratio at 10 uM. Type of data set: cell-based. The conditions noted are these: hepg2, 10 µM. The method in brief: as §5
Data set [13] concerns Mus musculus. Description: Hypoglycemic activity in 6 hrs fasted normal lean C57BL/6 mouse assessed as reduction in blood glucose level at 100 mg/kg, ig pretreated for 2 hrs followed by glucose challenge and measured up to 90 mins post glucose challenge starting from 120 mins prior to […] by IPGTT. Type of data set: functional, organism-based. The following applies: time 210.0 min. The method in brief:
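C57BL/6 mice (male, 8-10 weeks, n=6 per group) fasted 6 h, then given compound or vehicle intragastrically. Two hours later, 20% glucose was injected i.p. at 2 g/kg. Tail-vein glucose read by glucometer at -120, 0, 20, 40, 60 and 90 min, and net AUC calculated. Doses were 25, 50 and 100 mg/kg.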

A further data set relates to H9c2. Description: Activation of AMPK in rat H9C2 cells assessed as increase in phosphorylation of AMPK at 1 to 20 uM incubated for 1 to 24 hrs by Western blot analysis. Type of data set: cell-based. The following applies: dose 1-20 µM, time 1-24 hrs. The method in brief:
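Rat cardiac H9C2 cells treated with a concentration range for 2 h or 4 h, or with 10 μM over a time course. Lysates blotted for phosphorylated and total AMPK and ACC, detected by ECL.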

A short description of data set [14]: Metabolic stability in ICR/CD-1 mouse liver microsomes assessed as half life preincubated for 5 mins followed by NADPH addition and measured up to 45 mins by LC/MS analysis. Type of data set: ADME, Microsome. The following applies: time 50 min. The method in brief: as §3
The nature of data set [15]: Metabolic stability in ICR/CD-1 mouse liver microsomes assessed as compound remaining preincubated for 5 mins followed by NADPH addition and measured up to 45 mins by LC/MS analysis. The data set is classed as ADME, Microsome. The following applies: time 50 min, read-out: Stabilty. Put shortly: as §3
Data set [16] concerns HepG2. Description: Cytotoxicity against human HepG2 cells assessed as reduction in cell viability at 10 to 20 uM incubated for 72 hrs by MTT assay. The conditions noted are these: hepg2, 72 h, dose 10-20 µM. Type of data set: cell-based. Put shortly:
as §4

Data set [17] in a line: Metabolic stability in human liver microsomes assessed as half life preincubated for 5 mins followed by NADPH addition and measured up to 45 mins by LC/MS analysis. Type of data set: ADME, Microsome. The following applies: time 50 min. Put shortly:
as §3

Data set [18] is described as follows: Toxicity in C57BL/6 mouse assessed as change in gross morphology of heart at 50 to 200 mg/kg, ig administered for 4 weeks. The data set is classed as organism-based. The following applies: in vivo, po, 672 h, dose 50-200 mg/kg. The method in brief: as §1
Data set [19] is described as follows: Induction of cardiac hypertrophy in normal lean C57BL/6 mouse assessed as increase in cardiac glycogen level at 100 mg/kg, ig administered for 4 weeks by PAS staining based analysis. Type of data set: organism-based. The conditions noted are these: in vivo, po, 672 h. Put shortly: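 Male C57BL/6 mice, 9 weeks old, dosed intragastrically daily for 4 weeks. After saline perfusion, organ weights and tibia length were recorded. Heart pieces were fixed in 4% paraformaldehyde, embedded in paraffin and stained with periodic acid-Schiff to show glycogen.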

Data set [20] relates to Mus musculus. Description: Activation of AMPK in normal lean C57BL/6 mouse assessed as increase in phosphorylated AMPK level in heart tissue at 100 mg/kg, ig administered for 4 weeks by Western blot analysis. The data set is classed as functional, organism-based. The method in brief: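 Male C57BL/6 mice, 9 weeks old, dosed intragastrically once daily for 4 weeks alongside vehicle controls. Heart and skeletal muscle were homogenized in RIPA buffer with protease/phosphatase inhibitors and centrifuged at 10,600 g for 20 min. About 30 µg protein was blotted for p-AMPK and p-ACC and detected by ECL.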
Background: In western blotting, separated proteins are transferred to a membrane and probed.

These results are taken from ChEMBL document CHEMBL4765352, “Discovery of AdipoRon analogues as novel AMPK activators without inhibiting mitochondrial complex I” (Eur J Med Chem, 2020).

Calls of active or inactive are those of the source.

As a reminder, the half-life is the time needed for the level to fall by half in the phase considered. On to `CC(C)(Oc1ccc(Cl)cc1)C(=O)Nc1ccc(OCc2ccc(C#N)cc2)cc1`, for which the Activity result in data set [1] is “Non-Toxic”; in data set [4] it was “Non-Toxic”; in [8] it was “Non-Toxic”; with C2C12 [9], “Non-Toxic”; in [10] it was “Non-Toxic”; in the data set on HepG2 [16] it was “Toxic”. The Activity entry in data set [18] and in data set [19] was “Non-Toxic” in each case. In addition, the outcome with HepG2 [2] and in the data set on Mus musculus [13] was Active. Besides, the outcome in the data set on C2C12 [3], with C2C12 [6], in the data set listed under Mus musculus [7], in the data set with H9c2 and with Mus musculus [20] was inactive. Moreover, the remaining at 0.75 h in data set [5] worked out at 74%; in data set [15], 39%. Moreover, the “inhibition (INH)” value in [11] and in data set [12] was “Not Active” in each case. Further, the half-life in [14] is 0.6 h; in data set [17] it was 1.62 h.
